Legend:
[1] = Biodistribution in Large intestine of athymic mouse xenografted with human SJSA-1 cells at 166.5 kBq, iv after 30 mins by automated gamma counting method; format: ADME, organism-based; details: in vivo, 0.5 h
Outline: (§1)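 125I-labeled peptide (166.5 kBq in 100 μL) was injected via tail vein into athymic mice bearing flank SJSA-1 xenografts, n = 5 per time point. Tumors, blood and major organs were gamma-counted at 0.5, 2, 6 and 24 h post-injection. Values are %ID/g.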

[2] = Biodistribution in Stomach of athymic mouse xenografted with human SJSA-1 cells at 166.5 kBq, iv after 24 hrs by automated gamma counting method; format: ADME, organism-based; details: in vivo
Outline: (§2)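 Athymic mice bearing flank SJSA-1 xenografts received 125I-SIB-labeled peptide (166.5 kBq, 100 μL) by tail vein; groups of five per time point. Tumor, blood and organs were taken at 0.5–24 h and counted by gamma counter; values expressed as %ID/g.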

[3] = Biodistribution in Thyroid of athymic mouse xenografted with human SJSA-1 cells at 166.5 kBq, iv after 6 hrs by automated gamma counting method; format: ADME, organism-based, Thyroid gland; details: in vivo; outline: as §2
[4] = Biodistribution in Large intestine of athymic mouse xenografted with human SJSA-1 cells at 166.5 kBq, iv after 2 hrs by automated gamma counting method; format: ADME, organism-based; details: in vivo; outline: as §1
[5] = Drug uptake in MDM2-amplified human SJSA-1 cells expressing wild type p53 assessed as initially bound radioactivity incubated for 1.5 hrs subsequently re-incubating the cells with fresh medium for up to 2 hrs; format: ADME, cell-based; details: sjsa-1, 1.5 h
Outline: (§3)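 SJSA-1 cells were loaded with 125I-labeled peptide for 1 h, then reincubated in fresh medium for 0.5–2 h. Cell-retained activity and cumulative release into the supernatant were expressed as percentage of initially bound activity.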

[6] = Drug uptake in MDM2-amplified human SJSA-1 cells expressing wild type p53 assessed as initially bound radioactivity incubated for 2 hrs subsequently re-incubating the cells with fresh medium for up to 2 hrs; format: ADME, cell-based; details: sjsa-1, 2 h; outline: as §3
[7] = Biodistribution in Spleen of athymic mouse xenografted with human SJSA-1 cells at 166.5 kBq, iv after 24 hrs by automated gamma counting method; format: ADME, organism-based; details: in vivo; outline: as §1
[8] = Biodistribution in Brain of athymic mouse xenografted with human SJSA-1 cells at 166.5 kBq, iv after 30 mins by automated gamma counting method; format: ADME, organism-based; details: in vivo, 0.5 h; outline: as §1
[9] = Biodistribution in Liver of athymic mouse xenografted with human SJSA-1 cells at 166.5 kBq, iv after 30 mins by automated gamma counting method; format: ADME, organism-based; details: in vivo, 0.5 h; outline: as §1
[10] = Biodistribution in Kidney of athymic mouse xenografted with human SJSA-1 cells at 166.5 kBq, iv after 24 hrs by automated gamma counting method; format: ADME, organism-based; details: in vivo; outline: as §1
[11] = Biodistribution in Stomach of athymic mouse xenografted with human SJSA-1 cells at 166.5 kBq, iv after 30 mins by automated gamma counting method; format: ADME, organism-based; details: in vivo, 0.5 h; outline: as §2
[12] = Drug uptake in MDM2-amplified human SJSA-1 cells expressing wild type p53 assessed as released into supernatant incubated for 0.5 hrs subsequently re-incubating the cells with fresh medium for up to 2 hrs; format: ADME, cell-based; details: sjsa-1, 0.5 h; outline: as §3
[13] = Biodistribution in Bone of athymic mouse xenografted with human SJSA-1 cells at 166.5 kBq, iv after 30 mins by automated gamma counting method; format: ADME, organism-based, Bone element; details: in vivo, 0.5 h; outline: as §1
[14] = Biodistribution in Skin of athymic mouse xenografted with human SJSA-1 cells at 166.5 kBq, iv after 30 mins by automated gamma counting method; format: ADME, organism-based, Skin of body; details: in vivo, 0.5 h; outline: as §1
[15] = Biodistribution in Tumor of athymic mouse xenografted with human SJSA-1 cells at 166.5 kBq, iv after 6 hrs by automated gamma counting method; format: ADME, organism-based, Neoplasm; details: in vivo; outline: as §2
[16] = Biodistribution in Blood of athymic mouse xenografted with human SJSA-1 cells at 166.5 kBq, iv after 6 hrs by automated gamma counting method; format: ADME, organism-based; details: in vivo; outline: as §1
[17] = Biodistribution in Spleen of athymic mouse xenografted with human SJSA-1 cells at 166.5 kBq, iv after 30 mins by automated gamma counting method; format: ADME, organism-based; details: in vivo, 0.5 h; outline: as §1
[18] = Biodistribution in Thyroid of athymic mouse xenografted with human SJSA-1 cells at 166.5 kBq, iv after 30 mins by automated gamma counting method; format: ADME, organism-based, Thyroid gland; details: in vivo, 0.5 h; outline: as §2
[19] = Biodistribution in Muscle of athymic mouse xenografted with human SJSA-1 cells at 166.5 kBq, iv after 30 mins by automated gamma counting method; format: ADME, organism-based, Muscle tissue; details: in vivo, 0.5 h; outline: as §1
[20] = Biodistribution in Blood of athymic mouse xenografted with human SJSA-1 cells at 166.5 kBq, iv after 2 hrs by automated gamma counting method; format: ADME, organism-based; details: in vivo; outline: as §1
[21] = Drug uptake in MDM2-amplified human SJSA-1 cells expressing wild type p53 at 5 to 50 uM incubated for 30 mins; format: ADME, cell-based; details: sjsa-1, 0.5 h, dose 5-50 µM
Outline: (§4)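 For uptake kinetics, SJSA-1 cells in serum-free RPMI-1640 were incubated 30–120 min with 125I-labeled peptide, with or without 50 μM unlabeled parent peptide. Cells were washed with PBS and lysed, and uptake was normalized to protein (%/mg protein). Triplicates, mean ± SD.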

[22] = Lipophilicity, logD of the compound using n-octanol and phosphate-buffered saline at pH 7.4 by the shake flask method; format: physicochemical
Outline: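 Shake-flask partition of the 125I-labeled peptide between n-octanol and PBS pH 7.4; logD from n = 4.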

[23] = Biodistribution in Heart of athymic mouse xenografted with human SJSA-1 cells at 166.5 kBq, iv after 30 mins by automated gamma counting method; format: ADME, organism-based; details: in vivo, 0.5 h; outline: as §1
[24] = Drug uptake in MDM2-amplified human SJSA-1 cells expressing wild type p53 assessed as initially bound radioactivity incubated for 1 hrs subsequently re-incubating the cells with fresh medium for up to 2 hrs; format: ADME, cell-based; details: sjsa-1, 1 h; outline: as §3
[25] = Biodistribution in Tumor of athymic mouse xenografted with human SJSA-1 cells at 166.5 kBq, iv after 24 hrs by automated gamma counting method; format: ADME, organism-based, Neoplasm; details: in vivo; outline: as §2
[26] = Biodistribution in Small intestine of athymic mouse xenografted with human SJSA-1 cells at 166.5 kBq, iv after 30 mins by automated gamma counting method; format: ADME, organism-based; details: in vivo, 0.5 h; outline: as §1
[27] = Biodistribution in Urinary bladder of athymic mouse xenografted with human SJSA-1 cells at 166.5 kBq, iv after 30 mins by automated gamma counting method; format: ADME, organism-based; details: in vivo, 0.5 h; outline: as §2
[28] = Biodistribution in Large intestine of athymic mouse xenografted with human SJSA-1 cells at 166.5 kBq, iv after 24 hrs by automated gamma counting method; format: ADME, organism-based; details: in vivo; outline: as §1
[29] = Biodistribution in Skin of athymic mouse xenografted with human SJSA-1 cells at 166.5 kBq, iv after 24 hrs by automated gamma counting method; format: ADME, organism-based, Skin of body; details: in vivo; outline: as §1
[30] = Biodistribution in Blood of athymic mouse xenografted with human SJSA-1 cells at 166.5 kBq, iv after 24 hrs by automated gamma counting method; format: ADME, organism-based; details: in vivo; outline: as §1
[31] = Drug uptake in MDM2-amplified human SJSA-1 cells expressing wild type p53 at 5 to 50 uM incubated for 60 mins; format: ADME, cell-based; details: sjsa-1, 1 h, dose 5-50 µM; outline: as §4
[32] = Biodistribution in Urinary bladder of athymic mouse xenografted with human SJSA-1 cells at 166.5 kBq, iv after 6 hrs by automated gamma counting method; format: ADME, organism-based; details: in vivo; outline: as §2
[33] = Biodistribution in Brain of athymic mouse xenografted with human SJSA-1 cells at 166.5 kBq, iv after 6 hrs by automated gamma counting method; format: ADME, organism-based; details: in vivo; outline: as §1

CC(=O)NC(CCCCNC(=O)c1cccc([125I])c1)C(=O)NCCCCCC(=O)N[C@H](C(=O)N[C@@H](CO)C(=O)N[C@@H](Cc1ccccc1)C(=O)N[C@@]1(C)CCCCCC/C=C/CCC[C@@](C)(C(=O)N[C@@H](CCC(=O)O)C(=O)N[C@@H](CC(N)=O)C(=O)N[C@@H](Cc2ccccc2)C(N)=O)NC(=O)[C@H](CC(C)C)NC(=O)[C@H](CC(C)C)NC(=O)[C@H](C)NC(=O)[C@H](Cc2c[nH]c3ccccc23)NC(=O)[C@H](Cc2ccc(O)cc2)NC(=O)[C@H](CCC(=O)O)NC1=O)[C@@H](C)O (stereo partly drawn)
Drug uptake [1]: 0.06 % ID/g
Drug uptake [2]: 0.84 % ID/g
Drug uptake [3]: 1.19 % ID/g
Drug uptake [4]: 0.24 % ID/g
Drug uptake [5]: 66.4%
Drug uptake [6]: 62%
Drug uptake [7]: 0.58 % ID/g
Drug uptake [8]: 0.24 % ID/g
Drug uptake [9]: 13.52 % ID/g
Drug uptake [10]: 0.63 % ID/g
Drug uptake [11]: 0.34 % ID/g
Drug uptake [12]: 16.9%
Drug uptake [13]: 0.38 % ID/g
Drug uptake [14]: 0.57 % ID/g
Drug uptake [15]: 2.11 % ID/g
Drug uptake [16]: 5.12 % ID/g
Drug uptake [17]: 1.29 % ID/g
Drug uptake [18]: 0.89 % ID/g
Drug uptake [19]: 0.16 % ID/g
Drug uptake [20]: 6.84 % ID/g
Drug uptake [21]: 104 %/mg protein
logD [22]: 1.45
Drug uptake [23]: 2.52 % ID/g
Drug uptake [24]: 72.8%
Drug uptake [25]: 0.36 % ID/g
Drug uptake [26]: 0.43 % ID/g
Drug uptake [27]: 0.61 % ID/g
Drug uptake [28]: 1.87 % ID/g
Drug uptake [29]: 0.52 % ID/g
Drug uptake [30]: 0.62 % ID/g
Drug uptake [31]: 142 %/mg protein
Drug uptake [32]: 0.95 % ID/g
Drug uptake [33]: 0.2 % ID/g

From ChEMBL document CHEMBL5143669, “Stapled peptides as scaffolds for developing radiotracers for intracellular targets: Preliminary evaluation of a radioiodinated MDM2-binding stapled peptide in the SJSA-1 osteosarcoma model” (Bioorg Med Chem Lett, 2022)
